Laboratory results from ChEMBL document CHEMBL1143122, “Novel analogs of D-e-MAPP and B13. Part 1: synthesis and evaluation as potential anticancer agents” (Bioorg Med Chem, 2008).

Legend:
PC-3 = assay: Antiproliferative activity against human PC3 cells after 48 hrs; format: functional; settings: PC-3, 48 h
Method in brief: (§1)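 NCI 60-cell screen. Cells were grown in RPMI 1640 with 5% FBS and 2 mM L-glutamine, then plated at 5,000–40,000 cells/well according to doubling time and preincubated for 24 h at 37 °C in 5% CO2. Compounds were dissolved in DMSO at 400× the top final concentration and tested at five 10-fold dilutions from 10−4 to 10−8 M for 48 h. Growth was read spectrophotometrically; GI50 is 50% net protein reduction.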

Malme-3M = assay: Antiproliferative activity against human MALME3M cells after 48 hrs; format: functional; method in brief: as §1
COLO 205 = assay: Antiproliferative activity against human COLO205 cells after 48 hrs; format: functional; settings: COLO 205, 48 h; method in brief: as §1
IGROV-1 = assay: Antiproliferative activity against human IGROV1 cells after 48 hrs; format: functional; settings: IGROV-1, 48 h; method in brief: as §1
[1] = Antiproliferative activity against human HL60(TB) cells after 48 hrs; format: functional, HL-60(TB); settings: HL-60, 48 h
Method in brief: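 NCI 60-line panel screen: cells grown in RPMI 1640 with 5% fetal bovine serum and 2 mM L-glutamine, plated at 5,000–40,000 cells/well by doubling time, and preincubated 24 h at 37 °C in 5% CO2. Drugs were solubilised in DMSO at 400-fold the final maximum and tested at five 10-fold dilutions from 10−4 to 10−8 M for 48 h. Net protein was read spectrophotometrically, and the concentration giving 50% reduction was reported as log10 GI50.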

786-0 = assay: Antiproliferative activity against human 786-0 cells after 48 hrs; format: functional; settings: 786-0, 48 h; method in brief: as §1
OVCAR-3 = assay: Antiproliferative activity against human OVCAR-3 cells after 48 hrs; format: functional; settings: OVCAR-3, 48 h; method in brief: as §1
ACHN = assay: Antiproliferative activity against human ACHN cells after 48 hrs; format: functional; method in brief: as §1
OVCAR-4 = assay: Antiproliferative activity against human OVCAR4 cells after 48 hrs; format: functional; settings: OVCAR-4, 48 h; method in brief: as §1
SN12C = assay: Antiproliferative activity against human SN12C cells after 48 hrs; format: functional; method in brief: as §1
NCI-H522 = assay: Antiproliferative activity against human NCI-H522 cells after 48 hrs; format: functional; settings: NCI-H522, 48 h; method in brief: as §1
HT-29 = assay: Antiproliferative activity against human HT29 cells after 48 hrs; format: functional; settings: HT-29, 48 h; method in brief: as §1
SF-295 = assay: Antiproliferative activity against human SF295 cells after 48 hrs; format: functional; settings: SF-295, 48 h; method in brief: as §1
[2] = Antiproliferative activity against human NCI-ADR-RES cells after 48 hrs; format: functional; method in brief: as §1
HCT-116 = assay: Antiproliferative activity against human HCT116 cells after 48 hrs; format: functional; settings: HCT-116, 48 h; method in brief: as §1
Hs-578T = assay: Antiproliferative activity against human HS578T cells after 48 hrs; format: functional; method in brief: as §1
SF-539 = assay: Antiproliferative activity against human SF539 cells after 48 hrs; format: functional; settings: SF-539, 48 h; method in brief: as §1
SK-MEL-5 = assay: Antiproliferative activity against human SKMEL5 cells after 48 hrs; format: functional; settings: SK-MEL-5, 48 h, read-out: Log LC50 (the source's name) (converted); method in brief: as §1
TK-10 = assay: Antiproliferative activity against human TK10 cells after 48 hrs; format: functional; settings: TK-10, 48 h
Method in brief: (§2)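 NCI 60-cell-line screen. Lines grown in RPMI 1640 with 5% fetal bovine serum and 2 mM L-glutamine, plated at 5,000–40,000 cells/well according to doubling time, left 24 h at 37 °C in 5% CO2. Drug stocks in DMSO at 400-fold the top final concentration. Five 10-fold dilutions, 10−4 to 10−8 M, incubated 48 h. Growth read spectrophotometrically as net protein; GI50 taken as 50% reduction.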

HCC 2998 = assay: Antiproliferative activity against human HCC2998 cells after 48 hrs; format: functional; settings: HCC 2998, 48 h; method in brief: as §1
CCRF-CEM = assay: Antiproliferative activity against human CCRF-CEM cells after 48 hrs; format: functional; method in brief: as §1
M14 = assay: Antiproliferative activity against human M14 cells after 48 hrs; format: functional; settings: M14, 48 h; method in brief: as §1
A498 = assay: Antiproliferative activity against human A498 cells after 48 hrs; format: functional; settings: A498, 48 h; method in brief: as §1
NCI-H23 = assay: Antiproliferative activity against human NCI-H23 cells after 48 hrs; format: functional; settings: NCI-H23, 48 h; method in brief: as §1
RXF 393 = assay: Antiproliferative activity against human RXF393 cells after 48 hrs; format: functional; settings: RXF 393, 48 h; method in brief: as §1
SNB-19 = assay: Antiproliferative activity against human SNB19 cells after 48 hrs; format: functional; settings: SNB-19, 48 h; method in brief: as §1
NCI-H226 = assay: Antiproliferative activity against human NCI-H226 cells after 48 hrs; format: functional; settings: NCI-H226, 48 h; method in brief: as §1
SW-620 = assay: Antiproliferative activity against human SW620 cells after 48 hrs; format: functional; settings: SW-620, 48 h; method in brief: as §2
KM12 = assay: Antiproliferative activity against human KM12 cells after 48 hrs; format: functional; settings: Homo sapiens, KM12, 48 h; method in brief: as §1
A549 = assay: Antiproliferative activity against human A549 cells after 48 hrs; format: functional; settings: A549, 48 h; method in brief: as §1
[3] = read-out: Log LC50 (the source's name) (converted)

CCCCCCCCCCCCCCN[C@H](C)[C@@H](O)c1ccccc1.Cl
GI50 (PC-3): 1.86 µM
LC50 (PC-3): 5.89 µM
TGI (PC-3; read-out: Log TGI (converted)): 3.31 µM
GI50 (Malme-3M): 1.95 µM
LC50 (Malme-3M): 6.03 µM
TGI (Malme-3M; read-out: Log TGI (converted)): 3.39 µM
GI50 (COLO 205): 1.91 µM
CC50 (COLO 205; [3]): 6.17 µM
TGI (COLO 205; read-out: Log TGI (converted)): 3.39 µM
GI50 (IGROV-1): 1.62 µM
LC50 (IGROV-1): 5.75 µM
TGI (IGROV-1; read-out: Log TGI (converted)): 3.09 µM
GI50 [1]: 0.0871 µM
LC50 [1]: 6.61 µM
TGI ([1]; read-out: Log TGI (converted)): 2.51 µM
GI50 (786-0): 1.74 µM
CC50 (786-0; [3]): 5.75 µM
TGI (786-0; read-out: Log TGI (converted)): 3.16 µM
GI50 (OVCAR-3): 1.74 µM
LC50 (OVCAR-3): 6.03 µM
TGI (OVCAR-3; read-out: Log TGI (converted)): 3.24 µM
GI50 (ACHN): 1.86 µM
CC50 (ACHN; [3]): 5.89 µM
TGI (ACHN; read-out: Log TGI (converted)): 3.31 µM
GI50 (OVCAR-4): 2.14 µM
LC50 (OVCAR-4): 6.76 µM
TGI (OVCAR-4; read-out: Log TGI (converted)): 3.8 µM
GI50 (SN12C): 1.78 µM
LC50 (50% net cell kill) (SN12C): 6.76 µM
TGI (SN12C; read-out: Log TGI (converted)): 3.47 µM
GI50 (NCI-H522): 1.91 µM
CC50 (NCI-H522; [3]): 6.61 µM
TGI (NCI-H522; read-out: Log TGI (converted)): 3.55 µM
GI50 (HT-29): 1.78 µM
LC50 (HT-29): 5.75 µM
TGI (HT-29; read-out: Log TGI (converted)): 3.24 µM
GI50 (SF-295): 1.82 µM
LC50 (SF-295): 6.17 µM
TGI (SF-295; read-out: Log TGI (converted)): 3.39 µM
GI50 [2]: 1.82 µM
TGI ([2]; read-out: Log TGI (converted)): 3.55 µM
GI50 (HCT-116): 1.86 µM
LC50 (HCT-116): 5.75 µM
TGI (HCT-116; read-out: Log TGI (converted)): 3.24 µM
GI50 (Hs-578T): 2.51 µM
LC50 (Hs-578T): 46.8 µM
TGI (Hs-578T; read-out: Log TGI (converted)): 5.5 µM
GI50 (SF-539): 1.35 µM
LC50 (SF-539): 5.5 µM
TGI (SF-539; read-out: Log TGI (converted)): 2.69 µM
CC50 (SK-MEL-5): 100 µM
GI50 (TK-10): 1.86 µM
CC50 (TK-10; [3]): 5.75 µM
TGI (TK-10; read-out: Log TGI (converted)): 3.31 µM
GI50 (HCC 2998): 1.86 µM
CC50 (HCC 2998; [3]): 6.46 µM
TGI (HCC 2998; read-out: Log TGI (converted)): 3.47 µM
GI50 (CCRF-CEM): 1.45 µM
CC50 (CCRF-CEM; [3]): 7.59 µM
TGI (CCRF-CEM; read-out: Log TGI (converted)): 3.31 µM
GI50 (M14): 1.86 µM
LC50 (M14): 6.17 µM
TGI (M14; read-out: Log TGI (converted)): 3.39 µM
GI50 (A498): 3.16 µM
CC50 (A498; [3]): 74.1 µM
TGI (A498; read-out: Log TGI (converted)): 6.46 µM
GI50 (NCI-H23): 2.14 µM
CC50 (NCI-H23; [3]): 7.94 µM
TGI (NCI-H23; read-out: Log TGI (converted)): 4.07 µM
GI50 (RXF 393): 1.38 µM
CC50 (RXF 393; [3]): 5.5 µM
TGI (RXF 393; read-out: Log TGI (converted)): 2.75 µM
GI50 (SNB-19): 1.74 µM
TGI (SNB-19; read-out: Log TGI (converted)): 3.09 µM
GI50 (NCI-H226): 1.86 µM
CC50 (NCI-H226; [3]): 7.08 µM
TGI (NCI-H226; read-out: Log TGI (converted)): 3.63 µM
GI50 (SW-620): 2.14 µM
LC50 (concentration killing 50% of cells) (SW-620): 7.94 µM
TGI (SW-620; read-out: Log TGI (converted)): 4.17 µM
GI50 (KM12): 1.82 µM
CC50 (KM12; [3]): 5.62 µM
TGI (KM12; read-out: Log TGI (converted)): 3.16 µM
GI50 (A549): 1.74 µM
CC50 (A549; [3]): 6.31 µM
TGI (A549; read-out: Log TGI (converted)): 3.31 µM
